# Bioassay records as filed in PubChem.
# NS3 helicase inh: blocks Hepatitis C virus NS3 helicase unwinding; NS3 helicase DNA unwinding, Cy5 molecular beacon fluorescence; hit rate 0.56% among 290,000; inhibition, % at 10.9 µM;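 active = inhibition above the mean of all tested compounds plus 3 SD, set per campaign, cut at about 35% in these data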;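 note: 0% = DMSO wells and 100% = thioflavine S control wells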
#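 Measured by: Cy5 fluorescence, 0 and 60 min reads / Assay system: NS3 helicase fragment of HCV / Control set: low DMSO, high thioflavine S at 110 µM / Times: 1 h reaction at 25 °C, ATP-initiated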
# NSD2 inh: blocks human histone methyltransferase NSD2. NSD2 peptide methylation, AlphaScreen, 120 min. inhibition, % at 12.5 µM. hit rate 0.54% among 310,000
# Target sequence (O96028 whole entry, looked up): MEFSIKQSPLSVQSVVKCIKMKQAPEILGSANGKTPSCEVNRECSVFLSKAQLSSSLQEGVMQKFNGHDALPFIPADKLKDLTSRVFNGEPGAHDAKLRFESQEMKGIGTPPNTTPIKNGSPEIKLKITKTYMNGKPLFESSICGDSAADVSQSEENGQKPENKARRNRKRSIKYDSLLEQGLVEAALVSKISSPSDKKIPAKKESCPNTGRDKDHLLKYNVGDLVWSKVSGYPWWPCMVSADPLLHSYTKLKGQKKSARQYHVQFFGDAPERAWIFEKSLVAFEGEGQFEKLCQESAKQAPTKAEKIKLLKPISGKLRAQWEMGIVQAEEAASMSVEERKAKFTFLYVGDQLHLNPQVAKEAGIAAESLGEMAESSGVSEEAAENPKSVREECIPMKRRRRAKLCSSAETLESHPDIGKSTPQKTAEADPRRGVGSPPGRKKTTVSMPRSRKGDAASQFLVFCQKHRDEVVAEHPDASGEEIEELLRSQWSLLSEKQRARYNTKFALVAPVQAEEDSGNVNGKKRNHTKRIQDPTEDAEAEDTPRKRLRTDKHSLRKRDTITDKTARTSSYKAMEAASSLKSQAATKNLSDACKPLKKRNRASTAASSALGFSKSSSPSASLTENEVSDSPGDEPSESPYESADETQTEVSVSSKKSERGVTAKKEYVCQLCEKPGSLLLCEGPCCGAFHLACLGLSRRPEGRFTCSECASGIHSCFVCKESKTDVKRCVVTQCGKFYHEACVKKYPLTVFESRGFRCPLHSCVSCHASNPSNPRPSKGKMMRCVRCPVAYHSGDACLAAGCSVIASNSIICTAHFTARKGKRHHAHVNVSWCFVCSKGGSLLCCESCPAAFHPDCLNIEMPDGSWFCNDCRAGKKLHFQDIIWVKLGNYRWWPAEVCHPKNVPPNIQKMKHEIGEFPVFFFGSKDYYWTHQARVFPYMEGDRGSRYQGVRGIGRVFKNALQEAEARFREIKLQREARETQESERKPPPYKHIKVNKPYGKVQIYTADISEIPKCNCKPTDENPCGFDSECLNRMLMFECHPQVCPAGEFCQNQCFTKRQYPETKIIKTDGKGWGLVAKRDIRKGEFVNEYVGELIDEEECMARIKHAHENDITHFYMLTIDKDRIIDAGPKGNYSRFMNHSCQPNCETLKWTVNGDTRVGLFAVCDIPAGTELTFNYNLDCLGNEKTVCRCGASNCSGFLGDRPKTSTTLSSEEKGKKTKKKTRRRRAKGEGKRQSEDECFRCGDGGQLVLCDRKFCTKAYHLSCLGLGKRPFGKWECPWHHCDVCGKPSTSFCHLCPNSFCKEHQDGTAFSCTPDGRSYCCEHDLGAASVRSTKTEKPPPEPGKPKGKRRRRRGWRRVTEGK
# Casp6 inh: blocks human caspase-6 cleavage activity. hit rate 0.53% among 350,000. purified caspase-6, Z-VEID-R110 cleavage fluorescence. P55212. inhibition, % at 12.5 µM;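 active = mean inhibition across replicates at least about 35%, with every replicate also reaching that limit, limit read from the data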;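 note: 0% = median of neutral control wells and 100% = no fluorescence left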
# DNMT1 inh: inhibitors of human DNMT1; P26358; DNMT1 molecular beacon, Hinp1I cleavage, fluorescence; inhibition (reported as % activation of signal), % at 10 µM; hit rate 0.83% among 360,000
# Alpha artifact: AlphaScreen assay artifact in NSD2 counter-screen; AID 1053174; shares compounds with NSD2 inh; AlphaScreen artifact counterscreen, preloaded methylated H4 peptide; AC35, µM (series often up to 10 µM), without a hit: top-dose activity change, negative = signal loss; hit rate 9.4% among 1,500; call rule not given here
# The depositor's hits bear a star; / = no result given. In the library only some 1.5% were active in any assay of this set; here they are far more common. Cut-off read from the data, not from the text of the source, unless noted: active = inhibition above about 50%; inactive = the rest.
SMILES,NS3 helicase inh,NSD2 inh,Casp6 inh,DNMT1 inh,Alpha artifact
CCCn1c(C)nc2c(c1=O)c1nc3ccccc3nc1n2-c1ccccc1,/,54*,-2,-2,1%
CSc1ncccc1C(=O)OCC(=O)N1CC2(C)CC1CC(C)(C)C2 (stereo not drawn),/,53*,1,5,-5%
CCOC(=O)C1=C(C)NC(C)=C(C(=O)OC)C1c1cccc([N+](=O)[O-])c1 (stereo not drawn),-7,/,/,2,/
Cc1ccc(NC(=O)CN(C)CCOc2ccccc2)c([N+](=O)[O-])c1,-9,75*,1,0,-1%
C[C@H](CO)N1C[C@H](C)[C@H](CN(C)C(=O)c2ccc3c(c2)OCO3)Oc2cc(-c3ccncc3)ccc2S1(=O)=O,/,/,-2,/,/
NC(=O)CC(NC(=O)Cc1cccc2ccccc12)c1ccc(NC2CCCC2)c([N+](=O)[O-])c1 (stereo not drawn),/,/,-7,16,/
C[C@@H]1CN([C@@H](C)CO)C(=O)Cc2cc(NC(=O)Cc3cn(C)c4ccccc34)ccc2O[C@@H]1CN(C)C,/,/,-1,/,/
O=C1C=C(Nc2ccccc2O)c2ccccc2C1=O,16,94*,41*,1,-1%
COc1cc(/C=C/c2nc3ccccc3c(=O)[nH]2)cc(Cl)c1O,-2,82*,6,-1,-6%
Cc1ccccc1Nc1nc(N)nc(CSc2nnc3sc4ccccc4n23)n1,-2,66*,/,-3,4%
O=C(/C=C/c1ccc(O)c(O)c1)OC1C(O)CC(OC(=O)/C=C/c2ccc(O)c(O)c2)(C(=O)O)CC1O (stereo not drawn),-5,66*,3,9,-11%
O=C(/C=C/c1ccc(-c2ccccc2)cc1)NCc1cccnc1,9,62*,-2,-2,-2%
NS(=O)(=O)c1ccc(N/N=C/C=C/c2ccccc2[N+](=O)[O-])cc1,-8,5,5,-4,/
O=C(O)C(c1ccccc1)N1C(=O)/C(=C\c2ccc(O)c(O)c2)SC1=S (stereo not drawn),-10,105*,35,9,7.6µM*
O=C(CN1CCOCCOCCOCC1)Nc1ccccc1,3,0,/,-3,/
CCOc1ccccc1NC(=O)Nc1ccc2c(c1)OCO2,-3,3,4,1,/
O=C(NCC[C@H]1CC[C@H](NS(=O)(=O)c2cccc(F)c2)[C@@H](CO)O1)Nc1cc(F)ccc1F,/,/,0,/,/
c1ccc(CCN2CN=C(Nc3nc4ccccc4s3)NC2)cc1,1,64*,0,0,-2%
Cc1cccc2c(N)c3c(nc12)CCCC3 (tested in a mixture with another compound),6,1,-1,6,/
O=C(NCC[C@H]1CC[C@@H](NC(=O)c2ccccc2F)[C@@H](CO)O1)c1cnccn1,/,/,-2,/,/
COc1cc(OC)c([N+](=O)[O-])cc1/C=N/NC(=O)c1ccncc1,2,81*,15,-9,0%
CCN(CC)C(=O)c1cc([N+](=O)[O-])cc2c1-c1ccc([N+](=O)[O-])cc1C2=C(C#N)C#N,21,87*,2,-26,-15%
O=C1c2ccccc2C(=O)c2c1cccc2-n1nnc2ccccc21,-7,-1,2,16,/
O=C1CC(C(=O)N2CCc3ccccc32)CN1c1ccccc1 (stereo not drawn),0,80*,0,1,-2%
O=C(CN1CCOCCOCCOCCOCC1)Nc1ccccc1,0,-2,/,-1,/
SMILES,NS3 helicase inh,NSD2 inh,Casp6 inh,DNMT1 inh,Alpha artifact
Oc1cccc2c(NC(=S)Nc3ccc(OC(F)F)cc3)cccc12,-5,92*,81*,-39,-6%
CC1NC(=O)NC1CCCCCC(=O)Nc1ccc(F)c(Cl)c1 (stereo not drawn),-6,103*,-6,-3,3.8µM*
C[C@H]1CN([C@@H](C)CO)C(=O)c2cccc(NC(=O)C3CC3)c2O[C@H]1CN(C)C(=O)NC1CCCCC1,/,/,1,/,/
CC(C)NC(=O)CN(C(=O)CCC(=O)Nc1nccs1)c1ccc2c(c1)OCO2,14,-5,2,-4,/
Cc1cc(=O)n(-c2ccc3ccccc3n2)[nH]1,-2,86*,/,2,-5%
Cc1ccnc(-n2c(CCN3C(=O)c4ccccc4C3=O)nc3ccccc3c2=O)c1,-3,52*,/,-2,-1%
Cc1ccc(S(=O)(=O)N[C@H]2CC[C@@H](CCn3cc(C(C)C)nn3)O[C@@H]2CO)cc1,/,/,6,/,/
Cc1ccccc1S(=O)(=O)N[C@H]1CC[C@H](CCNS(=O)(=O)c2cccc(F)c2)O[C@@H]1CO,/,/,1,/,/
CN1C2=NCCN2C(=O)c2cc(Cl)ccc21,7,-2,-5,0,/
CC(=O)Nc1ccc2c(c1)C(=O)N(C)[C@H]1CC[C@@H](CC(=O)NCc3ccccc3)O[C@@H]1CO2,/,/,-2,/,/
C[N+](C)(C)CCC(=O)N1C/C(=C/c2ccccc2)C(=O)/C(=C\c2ccccc2)C1,/,50*,-4,13,-4%
C=CCNC1=C(Cl)C(=O)c2ccccc2C1=O,16,92*,/,-14,-16%
COc1ccc(NC(=O)CC2C(=O)NCCN2C(=O)c2ccc(N(C)C)cc2)cc1 (stereo not drawn),2,64*,-1,0,-2%
O=C(Nc1ccc(F)cc1)N[C@H]1CC[C@@H](CC(=O)N2CCCCC2)O[C@H]1CO,/,/,1,/,/
Cc1nc(COC(=O)c2cc(O)c3ccccc3c2O)cs1,-5,78*,12,-12,-2%
CCOC(=O)/C=C(\C)Sc1cc(=O)oc2ccccc12,-2,-1,/,0,/
Cc1c(NC2=NC(C)(C)Cc3ccccc32)c(=O)n(-c2ccccc2)n1C,-5,0,/,4,/
CN(C)c1ccc(N=c2sc3ccccc3n2C)cc1,19,57*,/,-7,8.9µM*
C[C@@H]1CN([C@@H](C)CO)C(=O)c2cc(NC(=O)Nc3ccc(C(F)(F)F)cc3)ccc2O[C@@H](C)CCCCO[C@H]1CN(C)C(=O)Nc1cccc2ccccc12,/,/,-4,/,/
N=C1/C(=C\c2coc3ccccc3c2=O)C(=O)N=C2SC(c3ccncc3)=NN12,7,98*,41*,35,-3%
COc1ccc(N(CC(=O)NCCSc2ccccn2)S(C)(=O)=O)cc1,1,127*,-3,1,-3%
Cc1cc(NC(=O)COC(=O)c2cccc(S(=O)(=O)N3CCOCC3)c2)no1,3,108*,/,2,-2%
COc1ccc(/C=C/C(=O)OCC(=O)NCC2CCCO2)cc1 (stereo not drawn),-3,54*,1,0,2%
CC(=O)N1CCc2cc(Br)cc(S(=O)(=O)NCCCN(C)Cc3ccccc3)c21,-5,125*,-18,1,0%
COc1ccc(C(=O)OCn2nnc3ccccc3c2=O)cc1,3,0,4,4,/
C=CCNc1nc(NCc2ccccc2)c(C#N)c2c1CN(C)CC2,-9,43,/,3,/
N#Cc1ccc(-c2ccco2)nc1SCc1ccccc1,15,55*,/,-3,-1%
C[C@@H]1CN([C@@H](C)CO)C(=O)c2cc(NC(=O)Nc3ccc4c(c3)OCO4)ccc2O[C@@H](C)CCCCO[C@H]1CN(C)Cc1ccncc1,/,/,-1,/,/
